# In the library only some 3% were active in any assay of this set; here they are far more common.
# NRP1-CendR mod: modulators of CendR peptide binding to NRP-1, primary screen, biochemical, fluorescence polarization, uHTS; Neuropilin-1 (Homo sapiens), O14786; FAM-RPARPAR peptide binding to NRP-1; inhibition, % at 25 µM; actives 0.85% (n = 360,000); AID 602438, 2012;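 active = inhibition or corrected inhibition above about 18%, plus a signal ratio from 0.5 to 1.5, limit read from the data, passing the limit was not always enough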
# Target sequence (O14786 whole entry, looked up): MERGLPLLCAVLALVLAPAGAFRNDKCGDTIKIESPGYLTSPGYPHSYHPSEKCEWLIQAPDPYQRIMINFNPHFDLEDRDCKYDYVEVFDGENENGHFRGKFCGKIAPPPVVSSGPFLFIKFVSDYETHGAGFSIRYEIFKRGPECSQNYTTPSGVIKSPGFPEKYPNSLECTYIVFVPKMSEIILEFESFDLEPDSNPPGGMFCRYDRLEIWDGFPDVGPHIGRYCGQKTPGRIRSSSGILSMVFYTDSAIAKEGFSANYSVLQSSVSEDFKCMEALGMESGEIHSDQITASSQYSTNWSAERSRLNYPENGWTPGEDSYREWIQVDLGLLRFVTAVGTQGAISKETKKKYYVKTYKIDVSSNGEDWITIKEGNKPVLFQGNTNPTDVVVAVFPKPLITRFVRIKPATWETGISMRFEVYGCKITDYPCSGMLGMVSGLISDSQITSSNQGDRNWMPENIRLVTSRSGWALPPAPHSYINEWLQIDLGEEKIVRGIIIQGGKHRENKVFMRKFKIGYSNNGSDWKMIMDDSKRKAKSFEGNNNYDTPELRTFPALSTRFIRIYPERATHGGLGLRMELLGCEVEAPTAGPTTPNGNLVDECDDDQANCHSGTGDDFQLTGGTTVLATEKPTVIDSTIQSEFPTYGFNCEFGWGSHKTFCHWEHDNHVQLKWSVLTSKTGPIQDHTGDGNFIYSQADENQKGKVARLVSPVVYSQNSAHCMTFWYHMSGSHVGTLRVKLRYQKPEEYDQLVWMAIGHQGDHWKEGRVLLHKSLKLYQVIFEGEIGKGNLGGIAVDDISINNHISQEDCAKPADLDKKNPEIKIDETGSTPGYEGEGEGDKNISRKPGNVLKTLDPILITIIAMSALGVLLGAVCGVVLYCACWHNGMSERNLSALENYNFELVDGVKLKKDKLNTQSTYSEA
# T cruzi inh: inhibitors of intracellular T. cruzi growth, primary screen, luminescence, NIH3T3 host cells; T. cruzi beta-gal in NIH3T3, 90 h; actives 1.4% (n = 300,000); inhibition, % (test concentration not listed);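 active = mean inhibition across valid replicates above about 55%, limit read from the data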;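 note: signal also drops with host cell toxicity which is not excluded here; 0% = plate median of DMSO wells and 100% = zero luminescence signal; higher percent means less beta-gal luminescence so fewer parasites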
#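 compound dosing = single 50 nL compound addition per well in DMSO | material = NIH/3T3 host cells with β-galactosidase reporter T. cruzi | input = 5,000 host fibroblasts per well | timing = ≥90 h infection period, 3 h prior cell attachment | read-out basis = percent inhibition of parasite-derived β-gal signal | detection = GalScreen β-gal luminescence, detergent lysis, 60 min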
# CR mimetic SO: reduction of superoxide in aged yeast, primary screen, HTS. superoxide response (% of plate mean), % at 10 µM. S. cerevisiae aged cells, superoxide DHE fluorescence; active compounds read low. AID 2690, 2010. actives 0.18% (n = 330,000);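 active = superoxide response under a set limit, about three screen SD below normal, cut at about 65% in these data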;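 note: yeast aged for seven days with compound at 30 °C before DHE staining; 100% = average MFI of all compound-treated wells on the plate with controls excluded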
# V-ATPase pH: regulators of yeast V-ATPase proton pumping, primary screen, pHLuorin cytosolic pH fluorescence. S. cerevisiae. response, % at 10 µM. actives 0.37% (n = 350,000). AID 504577, 2011; in the data active = response mostly above about 7.3%, no sharp cut-off; inactive = mostly below about 5.4%; note: actives read high
# HIF act: HIF pathway transcriptional activators, primary screen, cell-based, U2OS HRE-luciferase, luminescence; activation, % at 7.5 µM (by protocol); actives 0.32% (n = 300,000); U2OS HRE-luciferase reporter; normalized: DMSO 0%, desferrioxamine 100%;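 active = mean activation of at least 10% of the iron chelator positive control signal, with at least half of replicates also reaching 10%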
# AI-2 QS modul: Vibrio harveyi AI-2 quorum sensing modulators, primary screen, JMH597 strain, luminescence/OD600 ratio; Vibrio harveyi JMH597 AI-2 luminescence/OD600 ratio, 9 h; active compounds read low; strain lacks LuxN and CqsS sensors; 0 = neutral-control median; activity change, % at 7.5 µM; actives 0.4% (n = 300,000); AID 2094, 2009; in the data active = activity change below about -75%, passing the limit was not always enough;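 note: luminescence divided by OD600 gain over 9 h not by final OD600 alone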
# The depositor's hits bear a star; i = inactive; u = inconclusive; x = not tested or not shown.
SMILES,NRP1-CendR mod,T cruzi inh,CR mimetic SO,V-ATPase pH,HIF act,AI-2 QS modul
O=C(NCC(c1cccs1)N1CCOCC1)c1cc([N+](=O)[O-])ccc1Cl (stereo unspecified),12,-2,102,8,0,31
CCCC(=O)Nc1c(-c2ccccc2OC)c(=O)c2ccccc2n1C,-6,x,109,-4,x,-8
Cc1ccc(S(=O)(=O)Nc2cc3c4c(c2)C(C)C(=O)N4CCC3)cc1 (stereo unspecified),-6,-4,100,2,-35,21
COc1ccc(OC)c(C2C(C(=O)c3ccccc3)=C(C)Nc3nc4ccccc4n32)c1 (stereo unspecified),-2,69*,104,0,1,2
O=C(NC12CC3CC(CC(C3)C1)C2)c1ccc(-c2ccc(Cl)cc2)o1,-8,59*,83,1,6,8
C(=N\Nc1nc2ccccc2s1)/c1cccs1,-19,3,95,-1,1,20
CCN(CC)C(=O)c1cccc(-c2csc(C(NC(C)=O)c3ccccc3)n2)c1 (stereo unspecified),-11,x,x,x,x,x
O=C(CSC1=NCCS1)N1CCCCCC1,14,-7,88,-1,0,2
COc1ccc(Sc2nc(-c3ccccn3)ncc2OC)cc1,1,63*,90,3,0,42
Cc1ccc(C#CC[N+](C)(C)CC#Cc2ccccc2)cc1,-18,57*,105,-1,0,21
O=C(CCO)c1ccc(O)cc1,5,-31,91,-1,0,35
NC1=C(Br)C(=O)c2ncccc2C1=O,28*,x,x,-1,x,x
Cc1ccc(S(=O)(=O)CC(=O)N(CCCN2CCOCC2)c2nc3c(F)cccc3s2)cc1,0,11,91,2,1,2
COC(=O)[C@]1(Sc2ccc(OC)cc2)CC(=O)N[C@@H]1c1ccccc1,-2,x,x,x,x,x
CCN1CCN(c2ccc(S(=O)(=O)N3CCCCC3)cc2NC(=O)c2ccccc2)CC1,-4,31,107,-2,0,15
COc1ccc(N2CCN(C(=O)Cn3nnc(-c4ccccc4N)n3)CC2)cc1,1,9,144,-1,-1,5
CCc1noc(C)c1C(=O)OCC(=O)Nc1ccc(F)cc1Cl,5,x,100,-5,x,x
CCN(CC)c1ccc(/C=C(/C#N)c2nc3ccc(C)cc3[nH]2)c(OC(C)C)c1,126,84*,97,2,0,5
CCCNC(=O)c1nnsc1S(=O)(=O)c1ccc(Cl)cc1,-4,x,x,-7,x,x
COc1cccc(CNC(=O)CCC2CCCN(Cc3cc4ccccc4o3)C2)c1 (stereo unspecified),-3,62*,99,0,0,16
COc1ccc(-n2nc(C)c3c(=O)c4c([nH]c32)CCCC4)cc1,17,62*,95,-2,-1,6
CCOC(=O)N1CCN(S(=O)(=O)N2CCCC(C(=O)NCc3ccc(F)cc3)C2)CC1 (stereo unspecified),11,7,116,-5,0,27
Cn1ccc2c(-c3ccc(F)cc3)cc3c(c21)C1CCC3C1 (stereo unspecified),8,x,x,x,x,x
COc1ccc(OC)c(CN2CCN(C(=O)CCNC(=O)c3ccc(Br)cc3)CC2)c1,12,60*,112,-2,0,8
Cc1ccc(OCC(=O)N2CCC(N3CC(C)CC(C)C3)CC2)cc1 (stereo unspecified),8,-1,99,-2,1,-4
SMILES,NRP1-CendR mod,T cruzi inh,CR mimetic SO,V-ATPase pH,HIF act,AI-2 QS modul
OC1CCCN(CC(O)COC(c2ccccc2)c2ccccc2)C1 (stereo unspecified),7,-2,96,1,0,15
C#CCOCCOCCOCCNc1nc(N2CCN(C(=O)CCCCCCCCCCNC(=O)[C@@H](CCSC)n3cc(CCO)nn3)CC2)nc(N2CCN(C(=O)CCCCCCCCCCNC(=O)[C@H](CCCN=C(N)N)n3cc(C[C@@H](C)CC)nn3)CC2)n1,21*,x,93,2,x,x
COc1ccccc1NC(=O)c1nc(S(=O)(=O)Cc2ccccc2)ncc1Cl,8,38,99,-5,634*,7
CC(C)(C)c1cc[n+](-c2[nH]c(=O)sc2/C=N/NC(=O)c2ccccc2[O-])cc1,27*,-7,95,4,-15,25
FC(F)(F)c1cc(-c2ccccc2)nc(NCc2cccnc2)n1,0,3,124,20*,0,20
Cc1cnc(CN2CCCC(C(=O)c3ccc4c5c(cccc35)CC4)C2)[nH]1 (stereo unspecified),-6,2,96,-1,-1,18
C=CCNc1nc(-c2ccccn2)nnc1-c1ccccc1,4,69*,82,-3,110*,4
O=C(/C=C/CCc1ccc2c(c1)OCO2)N1CCCCC1,23*,x,109,0,x,x
Cc1cc(C)nc(Sc2ncnc(N)c2[N+](=O)[O-])n1,-7,21,81,3,11*,-3
O=C(CNc1ccccc1)N/N=C/c1ccc([N+](=O)[O-])o1,-6,64*,113,0,0,u
Cc1cn([C@@H](CCCCNC(=O)OC(C)(C)C)C(=O)NCCCCCCCCCCC(=O)N2CCN(C(=O)OC(C)(C)C)CC2)nn1,9,x,89,-2,x,x
CCOC(=O)CN(C(=O)CSc1nnc(-c2ccc(OC)c(OC)c2)o1)c1ccccc1,31*,4,113,3,0,16
Cc1cc2nc3c(=O)n(CCc4ccccc4)c(=O)[nH]c3nc2cc1N,131,56*,93,-2,-31,-34
O=C1C=C(c2ccc3c(c2)OCO3)C[C@@H](c2ccc3c(c2)OCO3)C1,0,x,103,-4,x,x
CCCCn1c(/C=N/Nc2nc3ccccc3[nH]2)nc2ccccc21,-3,39,109,-7,69*,14
O=C(NCc1cn(-c2ccccc2)nc1-c1ccccc1)c1cc([N+](=O)[O-])cc([N+](=O)[O-])c1,8,62*,116,2,0,27
CCCc1c(O)nc(SC2CC(=O)N(c3ccc(OC)cc3)C2=O)[nH]c1=O (stereo unspecified),-1,-1,88,-3,0,7
Cc1ncsc1CCOC(=O)c1ccc(N2CCOCC2)c([N+](=O)[O-])c1,1,-9,102,2,1,9
O=C(Nc1ccncc1)c1ccc(-c2ccccc2)cc1,-3,58*,83,0,5,15
CC(C)NC(=O)CSc1nnc(-c2ccc3ncccc3c2)n1C,25*,-7,90,-2,0,7
CN(C)S(=O)(=O)n1cc(/C=C(\NC(=O)c2ccccc2)C(=O)NCCCN2CCOCC2)c2ccccc21,-5,2,89,2,0,10
Cc1cc(NC(=O)CSc2nc(N)c(NC(=O)c3ccccc3)c(=O)[nH]2)no1,-4,-12,83,-1,0,19
